Measured values as given in the M2OR odorant receptor database.
Substitutions are numbered along the chain they refer to.

Target: T1, OR2B3 (Homo sapiens) (UniProt O76000)
T1 sequence (whole entry): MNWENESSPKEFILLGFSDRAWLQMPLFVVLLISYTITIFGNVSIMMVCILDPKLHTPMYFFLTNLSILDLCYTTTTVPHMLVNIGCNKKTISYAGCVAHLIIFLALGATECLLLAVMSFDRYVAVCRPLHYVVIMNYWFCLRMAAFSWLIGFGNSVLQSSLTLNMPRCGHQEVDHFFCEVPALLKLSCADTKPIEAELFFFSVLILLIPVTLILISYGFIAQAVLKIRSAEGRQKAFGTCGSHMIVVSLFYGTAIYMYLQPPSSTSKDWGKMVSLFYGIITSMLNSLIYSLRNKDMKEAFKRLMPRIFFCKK
Conditions: stereoisomer not certain
Outline: (§1)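 Each entry records the cell line, G-protein, co-transfected protein and tags used. Methods varied with the source, often transient luciferase assays in mammalian cell lines. A receptor–molecule pair is called responsive (active) if the original authors judged its signal statistically different from baseline and non-responsive (inactive) otherwise.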

SMILES	odorant receptor agonist call
CC(C)=CCCC(C)=CCO	inactive
CC(CO)CS (stereo not given)	inactive
CCC(S)C(C)CO (stereo not given)	inactive
CC(=O)OCc1ccccc1	inactive
CCCCCCC=CCCC=O	inactive
CCCCCC(S)C(C)CO (stereo not given)	inactive
CCC1OC(=O)C(O)=C1C (stereo not given)	inactive
CCCCC(S)C(C)CO (stereo not given)	inactive
CC1=NC(C)C(C)S1 (stereo not given)	inactive
CCCCCC(=O)C(C)C(C)=O (stereo not given)	inactive
Cc1cnc(C)c(C)n1	inactive

Target: T2, OR2B6 (Homo sapiens) (UniProt P58173)
T2 sequence (whole entry): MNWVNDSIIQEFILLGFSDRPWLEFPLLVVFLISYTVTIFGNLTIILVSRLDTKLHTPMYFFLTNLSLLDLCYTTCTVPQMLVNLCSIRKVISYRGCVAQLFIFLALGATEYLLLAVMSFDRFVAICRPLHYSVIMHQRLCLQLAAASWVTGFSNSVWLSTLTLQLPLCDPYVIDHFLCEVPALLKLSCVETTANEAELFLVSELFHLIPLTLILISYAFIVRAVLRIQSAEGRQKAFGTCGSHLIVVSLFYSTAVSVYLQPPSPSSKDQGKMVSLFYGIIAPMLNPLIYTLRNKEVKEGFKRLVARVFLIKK
Conditions: stereoisomer not certain
Outline: as §1

SMILES	odorant receptor agonist call
CC(=O)c1c(C)c([N+](=O)[O-])c(C(C)(C)C)c([N+](=O)[O-])c1C	inactive
CC(CO)CS (stereo not given)	inactive
CCC(S)C(C)CO (stereo not given)	inactive
CCCCCCC=CCCC=O	inactive
CCCCCC(S)C(C)CO (stereo not given)	inactive
CCC1OC(=O)C(O)=C1C (stereo not given)	inactive
CCCCC(S)C(C)CO (stereo not given)	inactive
CC1=NC(C)C(C)S1 (stereo not given)	inactive
CCCCCC(=O)C(C)C(C)=O (stereo not given)	inactive
Cc1cnc(C)c(C)n1	inactive
CC1CCCCCCCCCCCCC(=O)C1 (stereo not given)	inactive

System: T3, OR2BB
T3 sequence (whole entry): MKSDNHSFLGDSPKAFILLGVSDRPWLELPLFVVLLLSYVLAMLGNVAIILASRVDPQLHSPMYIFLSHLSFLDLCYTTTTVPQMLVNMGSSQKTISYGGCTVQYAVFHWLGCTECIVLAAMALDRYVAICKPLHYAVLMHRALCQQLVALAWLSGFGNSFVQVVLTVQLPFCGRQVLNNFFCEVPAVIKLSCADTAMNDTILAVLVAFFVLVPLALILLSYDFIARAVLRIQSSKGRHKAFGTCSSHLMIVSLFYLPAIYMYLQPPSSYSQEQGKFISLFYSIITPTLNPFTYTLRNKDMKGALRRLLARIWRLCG
Conditions: stereoisomer not certain
Outline: as §1

SMILES	odorant receptor agonist call
CCCCCCC=CCCC=O	inactive
CCC1OC(=O)C(O)=C1C (stereo not given)	inactive
c1ccc2ncccc2c1	inactive
CC1=NC(C)C(C)S1 (stereo not given)	inactive
Cc1cnc(C)c(C)n1	inactive
O=c1ccc2ccccc2o1	inactive

System: T4, OR2BB
T4 sequence (whole entry): T3 sequence (whole entry) with D223G, T293I, D300G
Conditions: stereoisomer not certain
Outline: as §1

SMILES	odorant receptor agonist call
c1ccc2ncccc2c1	active
c1coc(CSSCc2ccco2)c1	active
O=c1ccc2ccccc2o1	active

System: T5, OR2BB
T5 sequence (whole entry): T3 sequence (whole entry) with D223G
Conditions: stereoisomer not certain
Outline: as §1

SMILES	odorant receptor agonist call
CCCCCCC=CCCC=O	inactive
CCC1OC(=O)C(O)=C1C (stereo not given)	inactive
c1ccc2ncccc2c1	active
c1coc(CSSCc2ccco2)c1	active
CC1=NC(C)C(C)S1 (stereo not given)	inactive
Cc1cnc(C)c(C)n1	inactive
O=c1ccc2ccccc2o1	active

Target: T6, OR2C1 (Homo sapiens) (UniProt O95371)
T6 sequence (whole entry): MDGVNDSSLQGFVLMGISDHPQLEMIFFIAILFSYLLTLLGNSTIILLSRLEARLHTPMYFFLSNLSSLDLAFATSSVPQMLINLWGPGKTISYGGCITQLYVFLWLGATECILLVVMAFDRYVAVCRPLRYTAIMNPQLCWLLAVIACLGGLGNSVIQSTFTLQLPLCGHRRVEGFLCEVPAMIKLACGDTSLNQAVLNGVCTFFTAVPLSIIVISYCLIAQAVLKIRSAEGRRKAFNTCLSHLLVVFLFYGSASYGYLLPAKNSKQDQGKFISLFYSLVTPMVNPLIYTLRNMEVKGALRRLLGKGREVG
Conditions: stereoisomer not certain
Outline: as §1

SMILES	odorant receptor agonist call
C=CCOC(=O)CCCCCC	inactive
CC(C)=CCCC(C)=CCO	inactive
CCCC(=O)C(C)=O	inactive
CCCCCCCC(=O)[O-].[H+]	inactive
CCCCCC(=O)CC	inactive
CC(=O)c1c(C)c([N+](=O)[O-])c(C(C)(C)C)c([N+](=O)[O-])c1C	inactive
CC(CO)CS (stereo not given)	inactive
CCC(=O)O	inactive
CCC(S)C(C)CO (stereo not given)	inactive
CC(=O)OCc1ccccc1	inactive
CCCCCCC=CCCC=O	inactive
CCCCCC(S)C(C)CO (stereo not given)	inactive
CCCCOC=O	inactive
CCC1OC(=O)C(O)=C1C (stereo not given)	inactive
CC(=O)OCC=C(C)C	inactive
CCC(=O)C(=O)CC	inactive
CCCCCC=O	inactive
CCCCC(S)C(C)CO (stereo not given)	inactive
CC1=NC(C)C(C)S1 (stereo not given)	inactive
CCCCCCC(C)=O	inactive
CCCCCCCCCO	inactive
CC12CCC(CC1=O)C2(C)C (stereo not given)	inactive
CCCCCC(=O)C(C)C(C)=O (stereo not given)	inactive
Cc1cnc(C)c(C)n1	inactive
O=c1ccc2ccccc2o1	inactive
CC1CCCCCCCCCCCCC(=O)C1 (stereo not given)	inactive
CCCCCCCCCCO	inactive

System: T7, OR2C1
T7 sequence (whole entry): T6 sequence (whole entry) with C149W
Conditions: stereoisomer not certain
Outline: as §1

SMILES	odorant receptor agonist call
CCCCCCC=CCCC=O	inactive
CCC1OC(=O)C(O)=C1C (stereo not given)	inactive
c1coc(CSSCc2ccco2)c1	inactive
CC1=NC(C)C(C)S1 (stereo not given)	inactive
Cc1cnc(C)c(C)n1	inactive
